Results published in ChEMBL document CHEMBL4513216, “Probing the Open Global Health Chemical Diversity Library for Multistage-Active Starting Points for Next-Generation Antimalarials” (ACS Infect Dis, 2020).

Assay: Toxicity liver stage against HepG2, at 10uM
Type: cell-based
Parameters: test concentration 10 uM, cell line HepG2-A16-CD81EGFP
Conditions: human, HepG2-A16-CD81EGFP cells; read-out: INHIBITION
In short: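 Uninfected HepG2-A16-CD81EGFP cells, 3 × 10^3 per well, 1536-well, plated on prespotted compound at 10 μM final, parasite-free screening media added to match infected plates; puromycin 10 μM positive, DMSO 0.5% negative; run in parallel with 48 h PbLuc assay at 37 °C, 5% CO2; viability by CellTiter-Glo luminescence, normalized to controls.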

SMILES	cytotoxicity at 10 µM
CCOCC(=O)N1CCC2(CC1)COC(COCc1ccccn1)C2 (stereo unspecified)	-127%
c1cncc(CN2CCC3(COCCN(C4CCOCC4)C3)C2)c1 (stereo unspecified)	1.46%
Cc1nc(-c2ccccc2F)sc1C(=O)N1CCC(=O)CC1	-7.42%
Cc1c(NC(=O)NC2CCCC2)cccc1C(=O)N1CCSCC1	11.8%
O=S(=O)(NCCn1cc(C2CCCNC2)nn1)c1ccc(Cl)cc1 (stereo unspecified)	-17.1%
CC(=O)N(Cc1noc(C)n1)C1CCN(CC2CCCC2)C1 (stereo unspecified)	-12.3%
Cc1noc(CN(C)c2ccccc2)n1	8.82%
CC(C)N1c2sc(-c3ccccc3)nc2CC1C(=O)NCCCO (stereo unspecified)	7.8%
OCCOc1ccc(NCc2cccc3cccnc23)cn1	-3.24%
O=C(NCc1cccnc1N1CCCCC1)c1cccs1	-4.43%
Cc1cc(C(C)NC(=O)c2cnc3onc(C)c3c2)c(C)o1 (stereo unspecified)	6.15%
CC(C)CNC(=O)c1cn(C(C)C)cc2c(=O)[nH]nc1-2	0.583%
O=C(NCC(F)F)c1ccc(S(=O)(=O)N2CCCC(O)C2)cc1 (stereo unspecified)	1.29%
Cc1ccc(-c2cc(CNC(=O)N3CCC(N(C)C)CC3)on2)cc1	-10.8%
Cc1ccccc1C(=O)N1CCOC(c2ncc(CN(C)C)[nH]2)C1 (stereo unspecified)	0.53%
CCOCC(=O)N1CC[C@@H]2O[C@@H](C)C[C@H]2C1	-69.2%
CC(c1cc(F)ccc1F)N(C)Cc1nc2c(cnn2C)c(=O)[nH]1 (stereo unspecified)	-7.8%
CC1CCN(S(=O)(=O)NC2CCCCNC2=O)CC1 (stereo unspecified)	14%
CCC1c2ccsc2CCN1C(=O)NCc1cccnc1OC (stereo unspecified)	-2.28%
CC(C)Cc1ncc2c(n1)CN(c1cc(N3CCCC3)nc(N)n1)C2	0.489%
Cn1cc(-c2nc3c(cc2C(=O)O)CCN(C(=O)C2CC2)CC3)cn1	17.9%
CCC1c2cccn2CCN1C(=O)c1cc(OC)nc(OC)n1 (stereo unspecified)	15%
CCC[C@@H]1CN(C(=O)c2cc3ccccc3s2)C[C@H]1NS(C)(=O)=O	-9.53%

SMILES	cytotoxicity at 10 µM
CCn1nc(C)c(NC(=O)CN(C)C(C)c2nccs2)c1C (stereo unspecified)	-143%
COCC1CN(Cc2ccsc2)Cc2nn(C)cc21 (stereo unspecified)	5.15%
COCCn1cc(CC(=O)Nc2c(C)nn(C)c2C)c2ccccc21	1.18%
O=C(c1ccnnc1)N1CC2(CCN(c3ncccn3)C2)C1	5.62%
CS(=O)(=O)NC1CCCN(C(=O)NCc2cccc(F)c2)C1 (stereo unspecified)	-18.8%
CNc1ncc(C(=O)N2CCOC(C(=O)N3CCCCCC3)C2)cn1 (stereo unspecified)	-8.29%
O=c1cc(CN(CCO)C2CC2)nc2ccccn12	-1.05%
CCc1nnsc1C(=O)N1CCCC(n2ccnc2C(C)C)C1 (stereo unspecified)	-16%
CC(C)(C)C(=O)NCCC(=O)N1CCC(Nc2cccnn2)CC1	-4.11%
Cc1nn(C)c(Cl)c1C1CCCN1Cc1nnc(C2CC2)o1 (stereo unspecified)	-6.18%
Cc1cc(CNC(=O)c2ccno2)c(C)o1	-6.39%
CC(=O)N1CCC(c2nccnc2-c2ccc(F)cc2)CC1	-2.22%
O=C(O)c1cnc(N2CCCC2)nc1COc1ccccc1	0.924%
CS(=O)(=O)N1CCN(Cc2cccs2)CC(C(N)=O)C1 (stereo unspecified)	18%
O=C(C[S+]([O-])Cc1ccccc1F)N1CCc2sccc2C1 (stereo unspecified)	-8.02%
COc1ccc2cccc(CC(=O)NCc3nccc(N)n3)c2c1	0.684%
COc1cccc(CNc2nnc(C(C)(C)C)o2)c1OC	-0.508%
CC(=O)N1CCCC(Cc2nccn2C)C1 (stereo unspecified)	-5.52%
COc1c(C(=O)N2CCOCC2)cnc2c1c(C)nn2C	1.64%
Cc1cnn(CCNCC(O)COc2cc(Cl)ccc2Cl)c1 (stereo unspecified)	2.22%
Cc1ncc2c(n1)CN(CC(=O)Nc1nnc(C)s1)CC2	0.153%
CCn1nc(C)c(CCNC(=O)c2cccc(NCC(=O)O)c2)c1C	15.2%
Cc1ccc(CNC(=O)Nc2nncs2)cn1	-9.12%

SMILES	cytotoxicity at 10 µM
CCC1CN(C(=O)c2cccnc2O)CCC(=O)N1Cc1ccccc1 (stereo unspecified)	3.65%
COc1ccc(C(=O)NCc2cccnc2N2CCOCC2)o1	3.1%
c1cc(CN(CCCn2ccnc2)Cc2ccoc2)ccn1	-11.1%
Cc1ccc(C)c(C(=O)CN2C(=O)c3ccccc3CS2(=O)=O)c1	-8.42%
COc1ccc2c(c1)OCC(CNC(=O)c1ccncc1)C2 (stereo unspecified)	-8.63%
O=C(NC1CCN(c2ncccn2)CC1)c1cccc(-n2ccnc2)c1	-1.17%
Cc1ccc2oc(C(=O)N3CCCC(c4noc(C)n4)C3)cc2n1 (stereo unspecified)	-3.56%
CC(=O)N1CCOC(CCc2cc(-c3c(C)noc3C)ncn2)C1 (stereo unspecified)	-1.98%
CCn1nc(CC(C)C)cc1C(=O)N1CC(c2ccncc2)C1	-6.38%
CC(C)Nc1ccnc(-c2ccnc3c2ccn3C)n1	-5.2%
Cn1c(Cn2cccn2)nnc1C1CCN(Cc2cccnc2N)CC1	-9.12%
O=C(Cn1ccc2ccccc21)N1CCC(Oc2cnccn2)CC1	4.61%
COCC(=O)Nc1nnc2n(Cc3cccc(OC)c3)[nH]c(C)c1-2	-11.7%
COCCNC(=O)NC1(c2nc(C)no2)CCCCC1	1.56%
Cc1cccc2cc(C(=O)N3CCN(S(=O)(=O)N(C)C)CC3)n(C)c12	7.39%
O=C(CN1CCCC1Cn1cncn1)NCCc1c(F)cccc1F (stereo unspecified)	-6.24%
CC(C)CCS(=O)(=O)CC(=O)N1CCCC1c1cnn(C)c1 (stereo unspecified)	0.528%
O=C1NCC(C(=O)N(Cc2ccc(C(F)(F)F)cc2)C2CC2)N1 (stereo unspecified)	4.54%
COc1cccc(N2CCC(CNC(=O)NCc3ccco3)C2)c1 (stereo unspecified)	-127%
Cc1nnnn1CCC(=O)N1CCC2(CCC(=O)N(CC3CC3)C2)CC1	4.17%
Cn1cc(N2C(=O)CC[C@@H]3[C@H]2CCN3C(=O)c2cscn2)cn1	-81.5%
Cc1cc(C)n(CC2CCCN2CC(=O)Nc2nnc(C)s2)n1 (stereo unspecified)	5.29%
COCCN1C[C@@H]2CN(S(=O)(=O)c3cccs3)C[C@@H]2C1=O	0.258%

SMILES	cytotoxicity at 10 µM
CN(C)CC(C)(C)Cn1cnc(-c2ccccc2)c1-c1ncc[nH]1	9.21%
COCCOC1CCN(C(=O)NCc2coc3ccccc23)CC1	-8.93%
Cn1cc(C[C@H]2[C@H](N3CCOCC3)CCN2C(=O)c2ccoc2)cn1	-81.5%
Cc1cc(F)ccc1N1CCC(N2C[C@@H](CN(C)C)[C@@H](CO)C2)CC1	-12.1%
CCOCC1CN(CCN2CCCCC2)Cc2cnn(C)c21 (stereo unspecified)	-99.9%
CNC(=O)[C@H]1C[C@@H]2CCN(Cc3ccc4c(c3)OCO4)C[C@@H]2O1	5.79%
CN1CCC/C1=N\S(=O)(=O)c1ccc(NC(=O)c2ccc(F)cc2)cc1	-4.84%
COC(=O)CCC(=O)N1CCC2(CN(Cc3cccc(F)c3)C2)C1	4.6%
CCOC(=O)CC1CCCCN1C(=O)c1cc(C)on1 (stereo unspecified)	5.53%
CC(C)(C)C(O)CN1CCN(C(=O)c2ccc3c(c2)COC3)CC1 (stereo unspecified)	-2.42%
Cc1nc(CCNC(=O)NCc2ccc(N(C)C)nc2)cs1	-11.3%
Cc1ncccc1CNCC1CCc2nnc(C(C)C)n2C1 (stereo unspecified)	-6.27%
O=C(c1ccncc1)N1CCC2(CC1)CCN(Cc1ccccn1)C2=O	-3.18%
COC1CCCN(C(=O)NCC(C)(C)SC)C1 (stereo unspecified)	10.5%
CCCS(=O)(=O)N1CCn2cc(CNc3ccccn3)nc2C1	9.1%
Cc1n[nH]c(-c2ccc(NC(=O)C(C)(C)N3CCN(C)CC3)cc2)n1	-0.876%
COc1cc(C)nc(N2CCN(C(=O)c3ccc(Cl)o3)CC2)n1	-3.22%
NCCc1cc(N2CCOCC2)nc(NC2CC2)n1	0.881%
COc1cccc(CN2CCCC3(CCN(C(CO)CO)C3)C2)c1 (stereo unspecified)	-5.96%
CCOc1cc(C(=O)N2CCCC(c3noc(C(C)C)n3)C2)ccn1 (stereo unspecified)	-6.73%
Cc1noc(C)c1CN(C)C(=O)c1ccc2c(c1O)OC(C)(C)C2	-2.92%
O=S1(=O)CCC(c2nnc(-c3cnc4onc(C5CCCC5)c4c3)o2)C1 (stereo unspecified)	1.84%
Cc1ccc(NS(=O)(=O)C=c2[nH]c(=O)n3cccc3c2=O)cc1	-10.7%

SMILES	cytotoxicity at 10 µM
OC1CCN(CCCn2ccnc2-c2c[nH]cn2)CC1	-1.57%
CN(C)c1ncc2c(O)nc(C3CCCNC3)cc2n1 (stereo unspecified)	8.62%
Cn1c(=O)c2sccc2n(Cc2ccccc2)c1=O	4.84%
CN1CCOC(CNC(=O)C2(c3ccccc3)CCC2)C1 (stereo unspecified)	6.17%
O=C(NCc1cccnc1N1CCCC(O)C1)c1ccc2[nH]nnc2c1 (stereo unspecified)	11.4%
CCC(NCc1nccn1C)c1nc(C(F)(F)F)cs1 (stereo unspecified)	0.245%
CC(C)NC(=O)CN1CCC2(CC1)OCCO2	-8.67%
COCCC(=O)N1CCC(NC(=O)c2cscc2C)CC1	-14.2%
CS(=O)(=O)NCC1CCCN(C(=O)Nc2cccnc2N2CCCC2)C1 (stereo unspecified)	3.85%
O=C(O)[C@@H]1CN(CC(=O)N2CCCCCC2)C[C@H]1c1ccc(F)cc1	-3.24%
CCN(Cc1cn(CC2CCNCC2)nn1)CC1CCCO1 (stereo unspecified)	-1.77%
COc1cc(CN2CCC3(CC2)[C@H](O)C[C@@H]3OCCO)ccc1F	-12.2%
CCC[C@@H]1CN(S(=O)(=O)c2ccc3[nH]c(=O)[nH]c3c2)C[C@H]1NC(C)=O	-7.19%
Cc1nnc(CN(C)S(=O)(=O)c2ccc(Br)cc2Cl)n1C	12.6%
Cc1noc(CCCC(=O)NCC(c2ccco2)N2CCCC2)n1 (stereo unspecified)	-0.363%
Cc1c(-c2cc(C(=O)N3CCc4ncc(Cl)cc4C3)on2)cnn1C	-3.07%
Cc1csc(CNC(=O)Cc2ccc3c(c2)OCCO3)n1	-1.3%
Cc1nc(C)c(CNCC2CCCn3ccnc32)s1 (stereo unspecified)	-14.6%
COc1ccccc1[S+]([O-])CC(=O)NCc1cc(F)cc(F)c1 (stereo unspecified)	24.3%
